In ChEMBL document CHEMBL4396890, “Synthesis, Biological Evaluation, Structure-Activity Relationship, and Mechanism of Action Studies of Quinoline-Metronidazole Derivatives Against Experimental Visceral Leishmaniasis” (J Med Chem, 2019):
Activity calls are given as the source filed them. The calls are words filed in the database; no cut-off is given here.

What was measured:
Leishmania donovani [1] = assay: Antileishmanial activity against Leishmania donovani MHOM/IN/80/Dd8 promastigotes infected in ip dosed BALB/c mouse assessed as reduction in parasite load in spleen administered once daily for 5 days measured 7 days post dose by giemsa staining-based assay; assay type: functional, organism-based
In short: (§1)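 Hamster-passaged strain was transformed to promastigotes. Stationary-phase cells (2 × 10^7 in 0.2 mL PBS) were injected into the tail vein of BALB/c mice. From day 15 post-infection, mice received compound ip in 8% DMSO in PBS for 5 consecutive days, 5 mice per group. Mice were killed day 7 post-treatment. Liver and spleen burden was read from Giemsa-stained stamp smears as LDU.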

Leishmania donovani [2] = assay: Antileishmanial activity against Leishmania donovani MHOM/IN/80/Dd8 amastigotes harboring luciferase reporter gene infected in mouse J774 cells at 100 uM by Giemsa staining-based microscopic assay; assay type: functional, organism-based
In short: (§2)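 Infection of J774 macrophages with L. donovani Dd8 promastigotes at a 1:8 cell:parasite ratio. Compounds were diluted 2-fold in RPMI over 3.125–100 μM final and applied for 48 h. Amastigote inhibition was read by luciferase (RLU) or by Giemsa count of amastigotes per 100 macrophages. IC50 was from dose–response; n = 3 independent experiments done in replicate.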

Leishmania donovani [3] = assay: Antileishmanial activity against Leishmania donovani MHOM/IN/80/Dd8 promastigotes harboring luciferase reporter gene at 100 uM after 48 hrs by MTT assay; assay type: functional, organism-based
In short: (§3)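 Luciferase-expressing L. donovani Dd8 promastigotes were grown at 24 °C in M199 with 10% heat-inactivated FBS and G418 20 μg/mL. They were exposed to a range of concentrations for 48 h, and viability was read by MTT absorbance as percent of untreated control. IC50 was from dose–response; n = 3 independent experiments done in replicate.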

Leishmania donovani [4] = assay: Antileishmanial activity against Leishmania donovani MHOM/IN/80/Dd8 amastigotes harboring luciferase reporter gene infected in mouse J774 cells at 100 uM after 48 hrs by Steady-Glo luminescence assay; assay type: functional, organism-based; in short: as §2
Leishmania donovani [5] = assay: Antileishmanial activity against Leishmania donovani MHOM/IN/80/Dd8 promastigotes harboring luciferase reporter gene at 25 uM after 48 hrs by Steady-Glo luminescence assay relative to control; assay type: functional; details: MHOM/IN/80/Dd8, 48 h
In short: (§4)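 Luciferase-expressing L. donovani Dd8 promastigotes were grown at 24 °C in M199 with 10% heat-inactivated FBS and G418 20 μg/mL. They were treated at varied concentrations for 24 and 48 h, and inhibition was read as relative luminescence units versus untreated control. IC50 was from dose–response; screening values are mean ± SD of at least three experiments in duplicate.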

Leishmania donovani [6] = assay: Antileishmanial activity against Leishmania donovani MHOM/IN/80/Dd8 amastigotes harboring luciferase reporter gene infected in mouse J774 cells at 25 uM after 48 hrs by Steady-Glo luminescence assay relative to control; assay type: functional; details: MHOM/IN/80/Dd8, J774, 48 h; in short: as §2
Leishmania donovani [7] = assay: Antileishmanial activity against Leishmania donovani MHOM/IN/80/Dd8 promastigotes harboring luciferase reporter gene after 48 hrs by Steady-Glo luminescence assay; assay type: functional, organism-based; details: for IC50: MHOM/IN/80/Dd8, 48 h; in short: as §4
Leishmania donovani [8] = assay: Antileishmanial activity against Leishmania donovani MHOM/IN/80/Dd8 amastigotes harboring luciferase reporter gene infected in mouse J774 cells after 48 hrs by Steady-Glo luminescence assay; assay type: functional, organism-based; details: for IC50: MHOM/IN/80/Dd8, J774, 48 h; in short: as §2
Leishmania donovani [9] = assay: Antileishmanial activity against Leishmania donovani MHOM/IN/80/Dd8 promastigotes harboring luciferase reporter gene after 48 hrs by MTT assay; assay type: functional, organism-based; details: for IC50: MHOM/IN/80/Dd8, 48 h; in short: as §3
Leishmania donovani [10] = assay: Antileishmanial activity against Leishmania donovani MHOM/IN/80/Dd8 promastigotes harboring luciferase reporter gene by MTT assay; assay type: functional, organism-based; details: TDE = time-dependent effect; in short: as §3
Leishmania donovani [11] = assay: Antileishmanial activity against Leishmania donovani MHOM/IN/80/Dd8 amastigotes harboring luciferase reporter gene infected in mouse J774 cells by Giemsa staining-based microscopic assay; assay type: functional, organism-based; details: TDE = time-dependent effect; in short: as §2
Leishmania donovani [12] = assay: Antileishmanial activity against Leishmania donovani MHOM/IN/80/Dd8 promastigotes harboring luciferase reporter gene after 48 hrs by MTT assay relative to control; assay type: functional; in short: as §3
Leishmania donovani [13] = assay: Antileishmanial activity against Leishmania donovani MHOM/IN/80/Dd8 amastigotes harboring luciferase reporter gene infected in mouse J774 cells at 50 uM after 48 hrs by Giemsa staining-based microscopic assay relative to control; assay type: functional; details: MHOM/IN/80/Dd8, J774, 48 h; in short: as §2
[14] = Cytotoxicity against mouse J774 cells assessed as cell viability up to 50 uM measured after 48 hrs by MTT assay relative to control; assay type: cell-based; details: read-out: Activity
In short: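 Vero cells and J774 macrophages were exposed to 12.5−400 μM compound for 48 h. Viability was read by MTT. CC50 was derived from the curve. Mean ± SD, n = 3 experiments in replicate.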

[15] = Stability of the compound in simulated intestinal fluid assessed as parent compound remaining measured after 2 hrs by UPLC analysis; assay type: ADME; details: read-out: Stability
In short: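 Compound incubated 2 h in simulated gastric fluid (pH 1.2) […] or in simulated intestinal fluid (pH 6.5) […]; the percentage of intact compound remaining was reported.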

[16] = Stability in rat plasma assessed as parent compound remaining at 10 ug/ml measured after 2 hrs by UPLC analysis; assay type: ADME, cell-free; details: read-out: Stability
[17] = Stability in rat liver microsomes assessed as parent compound remaining at 10 ug/ml preincubated for 5 mins followed by NADPH addition measured after 60 mins by UPLC analysis; assay type: ADME, Microsome; details: read-out: Stability
In short: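 Compound incubated with rat liver microsomes and the percentage remaining was followed over time up to 60 min. In vitro half-life and related parameters were derived from a plot of the natural log of percent remaining against incubation time.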

[18] = Half life in rat liver microsomes at 10 ug/ml preincubated for 5 mins followed by NADPH addition measured after 60 mins by UPLC analysis; assay type: ADME, Microsome
In short: (§5)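 Compound was incubated with rat liver microsomes, sampling % remaining up to 60 min. In vitro half-life and related parameters came from a plot of ln(% remaining) versus incubation time.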

[19] = Intrinsic clearance in rat liver microsomes at 10 ug/ml preincubated for 5 mins followed by NADPH addition measured after 60 mins by UPLC analysis; assay type: ADME, Microsome; details: read-out: CLH; in short: as §5
Leishmania donovani [20] = assay: Antileishmanial activity against Leishmania donovani MHOM/IN/80/Dd8 promastigotes infected in BALB/c mouse assessed as reduction in parasite load in liver at 50 mg/kg, ip administered once daily for 5 days measured 7 days post dose by giemsa staining-based assay relative to control; assay type: functional; parameters: scale not given: the % may be the effect or the level left; in short: as §1
Leishmania donovani [21] = assay: Antileishmanial activity against Leishmania donovani MHOM/IN/80/Dd8 promastigotes infected in BALB/c mouse assessed as reduction in parasite load in spleen at 200 mg/kg, ip administered once daily for 5 days measured 7 days post dose by giemsa staining-based assay relative to control; assay type: functional; parameters: scale not given: the % may be the effect or the level left; in short: as §1
Leishmania donovani [22] = assay: Antileishmanial activity against Leishmania donovani MHOM/IN/80/Dd8 promastigotes infected in BALB/c mouse assessed as reduction in parasite load in liver at 200 mg/kg, ip administered once daily for 5 days measured 7 days post dose by giemsa staining-based assay relative to control; assay type: functional; parameters: scale not given: the % may be the effect or the level left; in short: as §1
[23] = Toxicity in BALB/c mouse infected with Leishmania donovani MHOM/IN/80/Dd8 promastigotes assessed as effect on health at 12.5 to 200 mg/kg, ip administered once daily for 5 days measured up to 7 days post dose; assay type: organism-based; details: in vivo
In short: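 BALB/c mice (20 ± 2 g) were infected by tail-vein injection of 2 × 10^7 stationary-phase promastigotes. At day 15 they received ip doses in 8% DMSO/PBS for 5 consecutive days and were killed at day 7 post-treatment. Survival, general health and body weight were monitored; 5 mice per group.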

| SMILES | Activity (Leishmania donovani [1]) | inhibition (Leishmania donovani [2]) | inhibition (Leishmania donovani [3]) | inhibition (Leishmania donovani [4]) | inhibition at 25 µM (Leishmania donovani [5]) [%] | inhibition at 25 µM (Leishmania donovani [6]) [%] | inhibition (Leishmania donovani [7]) | IC50 (Leishmania donovani [7]) [µM] | inhibition (Leishmania donovani [8]) | IC50 (Leishmania donovani [8]) [µM] | inhibition (Leishmania donovani [9]) | IC50 (Leishmania donovani [9]) [µM] | inhibition (Leishmania donovani [10]) | inhibition (Leishmania donovani [11]) | Imax (Leishmania donovani [12]) [%] | inhibition at 50 µM (Leishmania donovani [13]) [%] | viability at 48 h [14] [%] | remaining at 2 h [15] [%] | remaining at 2 h, 10 ug/ml [16] [%] | remaining at 1 h, 10 ug/ml [17] [%] | further results |
| --- | --- | --- | --- | --- | --- | --- | --- | --- | --- | --- | --- | --- | --- | --- | --- | --- | --- | --- | --- | --- | --- |
| Cc1cc(-c2cccc(OCCn3c([N+](=O)[O-])cnc3C)c2)nc2ccccc12 | Dose-dependent effect | Active | Active | Active | 77.8 | 75.2 | Dose-dependent effect | 9.54 | Dose-dependent effect | 9.81 | Dose-dependent effect | 9.4 | Tde | Tde | >93 | > 93 | > 92 | 11.4 | 68.2 | 72.8 | half-life at 10 ug/ml [18]: 2.18 h; microsomal CLint at 10 ug/ml [19]: 10.7 µL/min/mg; Activity (Leishmania donovani [20]): >50%; Activity (Leishmania donovani [21]): 54.14%; Activity (Leishmania donovani [22]): 55.5%; Activity [23]: Non-Toxic |
| Cc1cc(-c2ccc(OCCn3c([N+](=O)[O-])cnc3C)cc2)nc2ccccc12 | Dose-dependent effect | Active | Active | Active | 85.8 | 83.2 | Dose-dependent effect | 5.42 | Dose-dependent effect | 3.75 | Dose-dependent effect | 5.3 | Tde | Tde | >93 | > 93 | > 92 | 43.6 | 88.5 | 76 | half-life at 10 ug/ml [18]: 2.5 h; microsomal CLint at 10 ug/ml [19]: 9.3 µL/min/mg; Activity (Leishmania donovani [20]): >82.3%; Activity (Leishmania donovani [21]): 82.2%; Activity (Leishmania donovani [22]): 82.7%; Activity [23]: Non-Toxic |
